The values that follow come from ChEMBL document CHEMBL1127386, “Nitrogen-in-the-ring pyranoses and furanoses: structural basis of inhibition of mammalian glycosidases” (J Med Chem, 1994).

For assay [1], the target named is T1, Beta-galactosidase (Rattus norvegicus, UniProt D3ZUM4).
T1 sequence (D3ZUM4 whole entry): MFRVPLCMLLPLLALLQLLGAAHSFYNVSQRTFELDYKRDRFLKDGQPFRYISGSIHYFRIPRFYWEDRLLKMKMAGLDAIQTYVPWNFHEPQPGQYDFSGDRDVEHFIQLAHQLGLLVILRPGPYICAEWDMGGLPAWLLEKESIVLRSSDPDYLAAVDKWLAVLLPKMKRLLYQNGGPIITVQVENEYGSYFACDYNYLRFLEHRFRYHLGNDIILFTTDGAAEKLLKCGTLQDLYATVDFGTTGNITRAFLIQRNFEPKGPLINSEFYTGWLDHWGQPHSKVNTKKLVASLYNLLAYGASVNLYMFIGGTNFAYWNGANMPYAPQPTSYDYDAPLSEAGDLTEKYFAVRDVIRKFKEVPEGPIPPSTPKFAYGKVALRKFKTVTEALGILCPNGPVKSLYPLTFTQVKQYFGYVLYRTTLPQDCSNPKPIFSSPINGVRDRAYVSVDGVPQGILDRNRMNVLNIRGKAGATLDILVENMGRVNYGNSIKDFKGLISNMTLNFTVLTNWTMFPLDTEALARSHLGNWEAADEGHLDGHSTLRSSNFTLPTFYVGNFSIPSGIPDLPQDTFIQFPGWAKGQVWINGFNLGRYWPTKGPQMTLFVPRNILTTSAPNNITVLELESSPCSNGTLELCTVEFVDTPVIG
The assay can be described thus: Concentration that causes 50% inhibition of mammalian lactase beta-galactosidase was determined in rat intestine; NI is less than 50 % inhibition at 1000 uM.

Assay [2] deals with T2, Beta-galactosidase (Bos taurus, UniProt Q58D55).
T2 sequence (Q58D55 whole entry): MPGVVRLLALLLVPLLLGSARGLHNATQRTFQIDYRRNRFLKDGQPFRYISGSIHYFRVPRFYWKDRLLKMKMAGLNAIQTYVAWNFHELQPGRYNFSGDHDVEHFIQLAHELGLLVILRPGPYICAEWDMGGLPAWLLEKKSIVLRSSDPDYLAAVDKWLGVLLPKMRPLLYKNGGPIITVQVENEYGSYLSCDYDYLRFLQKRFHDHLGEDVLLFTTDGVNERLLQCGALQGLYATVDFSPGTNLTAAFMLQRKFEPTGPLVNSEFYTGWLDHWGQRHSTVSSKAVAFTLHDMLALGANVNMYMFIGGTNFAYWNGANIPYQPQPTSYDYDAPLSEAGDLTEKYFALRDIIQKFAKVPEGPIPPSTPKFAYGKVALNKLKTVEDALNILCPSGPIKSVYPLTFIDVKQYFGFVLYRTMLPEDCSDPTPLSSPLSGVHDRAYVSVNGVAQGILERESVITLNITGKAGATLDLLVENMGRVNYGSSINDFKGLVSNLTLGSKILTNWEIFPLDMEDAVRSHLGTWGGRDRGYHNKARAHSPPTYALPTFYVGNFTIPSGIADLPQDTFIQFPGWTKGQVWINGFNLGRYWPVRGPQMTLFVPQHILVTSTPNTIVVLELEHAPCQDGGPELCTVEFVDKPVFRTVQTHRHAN
The assay can be described thus: Concentration that causes 50% inhibition of mammalian cytosolic beta-galactosidase was determined in bovine liver; NI is less than 50 % inhibition at 1000 uM.

Assay [3] is described as follows: Concentration that causes 50% inhibition of mammalian alpha-glucosidase (endoplasmic reticulum glucosidase II) was determined in rat liver; NI is less than 50 % inhibition at 1000 uM.
Assay [4] addresses T3, Trehalase (Rattus norvegicus, UniProt O70282).
T3 sequence (O70282 whole entry): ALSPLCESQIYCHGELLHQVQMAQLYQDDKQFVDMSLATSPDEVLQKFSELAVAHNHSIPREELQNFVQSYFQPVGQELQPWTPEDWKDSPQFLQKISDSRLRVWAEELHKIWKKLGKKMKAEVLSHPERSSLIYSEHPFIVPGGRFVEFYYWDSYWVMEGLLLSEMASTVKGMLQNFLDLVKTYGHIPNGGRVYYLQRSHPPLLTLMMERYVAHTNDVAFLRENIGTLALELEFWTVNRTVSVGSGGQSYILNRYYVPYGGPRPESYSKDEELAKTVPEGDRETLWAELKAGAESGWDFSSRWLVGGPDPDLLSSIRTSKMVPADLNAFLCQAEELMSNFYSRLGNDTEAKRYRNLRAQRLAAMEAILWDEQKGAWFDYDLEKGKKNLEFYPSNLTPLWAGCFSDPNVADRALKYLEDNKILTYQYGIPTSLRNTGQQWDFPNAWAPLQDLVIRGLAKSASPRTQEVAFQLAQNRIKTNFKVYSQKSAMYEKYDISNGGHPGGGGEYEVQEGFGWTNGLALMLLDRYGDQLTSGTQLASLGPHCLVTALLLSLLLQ
The assay can be described thus: Concentration that causes 50% inhibition of mammalian trehalase was determined in rat intestine; NI is less than 50 % inhibition at 1000 uM.

The target in assay [5] is T1, Beta-galactosidase. The assay can be described thus: Concentration that causes 50% inhibition of mammalian epididymal beta-galactosidase was determined in rat epididymis NI is less than 50 % inhibition at 1000 uM. Format: tissue-based.
For assay [6], the target named is T1, Beta-galactosidase. The assay can be described thus: Concentration that causes 50% inhibition of mammalian lysosomal beta-galactosidase was determined in rat liver; NI is less than 50 % inhibition at 1000 uM.
Assay [7] has as its target T2, Beta-galactosidase. The assay can be described thus: Concentration that causes 50% inhibition of mammalian lysosomal beta-galactosidase was determined in bovine liver; NI is less than 50 % inhibition at 1000 uM.
The target of assay [8] is Lysosomal alpha-glucosidase (Rattus norvegicus, UniProt Q6P7A9). The assay can be described thus: Concentration that causes 50% inhibition of mammalian alpha-glucosidase (lysosomal) was determined in rat liver; NI is less than 50 % inhibition at 1000 uM.
The target in assay [9] is T1, Beta-galactosidase. The assay can be described thus: Concentration that causes 50% inhibition of mammalian epididymal beta-galactosidase was determined in rat epididymis; NI is less than 50 % inhibition at 1000 uM. In kind it is tissue-based.
The target of assay [10] is T3, Trehalase. The assay can be described thus: Concentration that causes 50% inhibition of mammalian trehalase was determined in rat intestine; NI is less than 50 % inhibition at 1000 micro M.
In assay [11] the target is Lactase/phlorizin hydrolase (Rattus norvegicus, UniProt Q02401). The assay can be described thus: Tested for competitive inhibition of rat intestinal lactase. Summed up: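 Brush border membranes from rat small intestine, assayed at pH 5.8 with lactose as substrate. Released D-glucose was measured colorimetrically by the D-glucose oxidase–peroxidase method. Ki and inhibition mode were determined.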

Assay [12] in a line: Concentration that causes 50% inhibition of mammalian alpha-glucosidase (endoplasmic reticulum glucosidase II) was determined in rat liver NI is less than 50 % inhibition at 1000 uM. In kind it is tissue-based.
In assay [13] the target is T4, Alpha-glucosidase (Bos taurus, UniProt Q9MYM4). The assay can be described thus: Inhibition of mammalian alpha-glucosidase (lysosomal) was determined in bovine liver; NI is less than 50 % inhibition at 1000 uM.
Assay [14] concerns the target T2, Beta-galactosidase. The assay can be described thus: Concentration that causes 50% inhibition of mammalian lysosomal beta-galactosidase was determined in bovine liver NI is less than 50 % inhibition at 1000 uM. In kind it is tissue-based.
The target of assay [15] is T2, Beta-galactosidase. The assay can be described thus: Concentration that causes 50% inhibition of mammalian cytosolic beta-galactosidase was determined in bovine liver NI is less than 50 % inhibition at 1000 uM. Format: tissue-based.
Assay [16] concerns the target T1, Beta-galactosidase. The assay can be described thus: Concentration that causes 50% inhibition of mammalian lysosomal beta-galactosidase was determined in rat liverNI is less than 50 % inhibition at 1000 uM.
The target in assay [17] is T3, Trehalase. The assay can be described thus: Concentration that causes 50% inhibition of mammalian trehalase was determined in rat intestine.
Assay [18] addresses T1, Beta-galactosidase. The assay can be described thus: Concentration that causes 50% inhibition of mammalian beta-galactosidase was determined in rat intestine; NI is less than 50 % inhibition at 1000 uM.
Assay [19] concerns the target T1, Beta-galactosidase. The assay can be described thus: Concentration that causes 50% inhibition of mammalian beta-galactosidase was determined in rat epididymis; NI is less than 50 % inhibition at 1000 uM. In kind it is tissue-based.
The nature of assay [20]: Concentration that causes 50% inhibition of mammalian alpha-glucosidase (endoplasmic reticulum glucosidase II) was determined in rat liver. Format: tissue-based.
Assay [21] has as its target T4, Alpha-glucosidase. The assay can be described thus: Inhibition of mammalian alpha-glucosidase (lysosomal) was determined in bovine liver. In kind it is tissue-based.

T4 sequence (Q9MYM4 whole entry): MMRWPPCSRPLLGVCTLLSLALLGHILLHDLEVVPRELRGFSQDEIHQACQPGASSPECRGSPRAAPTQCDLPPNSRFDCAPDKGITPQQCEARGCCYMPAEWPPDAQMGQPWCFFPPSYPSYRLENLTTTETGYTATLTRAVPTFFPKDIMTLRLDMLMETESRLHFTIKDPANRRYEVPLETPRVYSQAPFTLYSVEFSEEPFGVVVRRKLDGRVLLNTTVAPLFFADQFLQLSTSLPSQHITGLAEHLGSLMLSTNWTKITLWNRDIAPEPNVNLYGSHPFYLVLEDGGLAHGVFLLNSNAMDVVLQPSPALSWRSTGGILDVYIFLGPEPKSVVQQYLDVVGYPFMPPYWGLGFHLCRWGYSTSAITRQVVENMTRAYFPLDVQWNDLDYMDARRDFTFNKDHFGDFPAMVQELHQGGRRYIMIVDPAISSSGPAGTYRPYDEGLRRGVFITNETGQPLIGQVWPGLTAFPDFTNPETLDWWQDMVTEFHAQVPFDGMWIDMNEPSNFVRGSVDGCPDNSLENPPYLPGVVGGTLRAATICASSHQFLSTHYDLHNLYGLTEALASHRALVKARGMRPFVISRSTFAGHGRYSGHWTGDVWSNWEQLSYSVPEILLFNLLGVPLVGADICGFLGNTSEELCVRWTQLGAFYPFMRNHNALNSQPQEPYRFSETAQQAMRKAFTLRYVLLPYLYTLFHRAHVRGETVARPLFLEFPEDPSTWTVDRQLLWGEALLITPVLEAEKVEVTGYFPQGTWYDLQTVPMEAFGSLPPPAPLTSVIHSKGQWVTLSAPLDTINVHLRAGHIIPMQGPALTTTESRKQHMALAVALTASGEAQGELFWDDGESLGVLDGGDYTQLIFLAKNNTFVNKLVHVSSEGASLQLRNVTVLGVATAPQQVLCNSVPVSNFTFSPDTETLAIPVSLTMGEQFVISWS
Lysosomal alpha-glucosidase, sequence (Q6P7A9 whole entry): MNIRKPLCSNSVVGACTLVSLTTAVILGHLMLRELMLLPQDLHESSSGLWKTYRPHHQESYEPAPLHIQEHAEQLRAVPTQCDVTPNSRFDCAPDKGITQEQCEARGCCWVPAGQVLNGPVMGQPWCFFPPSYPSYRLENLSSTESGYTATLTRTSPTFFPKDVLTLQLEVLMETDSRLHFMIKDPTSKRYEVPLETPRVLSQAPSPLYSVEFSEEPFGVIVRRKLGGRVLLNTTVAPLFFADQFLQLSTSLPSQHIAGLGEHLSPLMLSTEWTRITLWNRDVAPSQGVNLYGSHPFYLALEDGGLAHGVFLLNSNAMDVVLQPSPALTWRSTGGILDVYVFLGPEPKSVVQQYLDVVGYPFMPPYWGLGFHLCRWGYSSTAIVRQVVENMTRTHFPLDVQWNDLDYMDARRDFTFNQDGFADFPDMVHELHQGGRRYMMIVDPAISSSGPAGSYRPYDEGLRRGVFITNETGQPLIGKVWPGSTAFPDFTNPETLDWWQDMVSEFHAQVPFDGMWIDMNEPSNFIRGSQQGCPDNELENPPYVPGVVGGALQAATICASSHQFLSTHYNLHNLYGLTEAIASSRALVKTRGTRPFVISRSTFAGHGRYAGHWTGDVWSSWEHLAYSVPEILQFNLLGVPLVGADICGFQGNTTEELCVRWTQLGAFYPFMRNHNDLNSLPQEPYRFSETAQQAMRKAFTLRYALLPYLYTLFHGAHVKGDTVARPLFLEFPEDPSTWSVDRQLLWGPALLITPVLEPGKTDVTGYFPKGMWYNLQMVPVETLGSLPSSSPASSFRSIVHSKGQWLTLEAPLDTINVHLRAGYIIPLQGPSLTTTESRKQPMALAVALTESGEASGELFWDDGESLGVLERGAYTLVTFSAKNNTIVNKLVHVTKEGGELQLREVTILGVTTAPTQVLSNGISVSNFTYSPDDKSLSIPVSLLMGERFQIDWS
Lactase/phlorizin hydrolase, sequence (Q02401 868-1928 limits assumed): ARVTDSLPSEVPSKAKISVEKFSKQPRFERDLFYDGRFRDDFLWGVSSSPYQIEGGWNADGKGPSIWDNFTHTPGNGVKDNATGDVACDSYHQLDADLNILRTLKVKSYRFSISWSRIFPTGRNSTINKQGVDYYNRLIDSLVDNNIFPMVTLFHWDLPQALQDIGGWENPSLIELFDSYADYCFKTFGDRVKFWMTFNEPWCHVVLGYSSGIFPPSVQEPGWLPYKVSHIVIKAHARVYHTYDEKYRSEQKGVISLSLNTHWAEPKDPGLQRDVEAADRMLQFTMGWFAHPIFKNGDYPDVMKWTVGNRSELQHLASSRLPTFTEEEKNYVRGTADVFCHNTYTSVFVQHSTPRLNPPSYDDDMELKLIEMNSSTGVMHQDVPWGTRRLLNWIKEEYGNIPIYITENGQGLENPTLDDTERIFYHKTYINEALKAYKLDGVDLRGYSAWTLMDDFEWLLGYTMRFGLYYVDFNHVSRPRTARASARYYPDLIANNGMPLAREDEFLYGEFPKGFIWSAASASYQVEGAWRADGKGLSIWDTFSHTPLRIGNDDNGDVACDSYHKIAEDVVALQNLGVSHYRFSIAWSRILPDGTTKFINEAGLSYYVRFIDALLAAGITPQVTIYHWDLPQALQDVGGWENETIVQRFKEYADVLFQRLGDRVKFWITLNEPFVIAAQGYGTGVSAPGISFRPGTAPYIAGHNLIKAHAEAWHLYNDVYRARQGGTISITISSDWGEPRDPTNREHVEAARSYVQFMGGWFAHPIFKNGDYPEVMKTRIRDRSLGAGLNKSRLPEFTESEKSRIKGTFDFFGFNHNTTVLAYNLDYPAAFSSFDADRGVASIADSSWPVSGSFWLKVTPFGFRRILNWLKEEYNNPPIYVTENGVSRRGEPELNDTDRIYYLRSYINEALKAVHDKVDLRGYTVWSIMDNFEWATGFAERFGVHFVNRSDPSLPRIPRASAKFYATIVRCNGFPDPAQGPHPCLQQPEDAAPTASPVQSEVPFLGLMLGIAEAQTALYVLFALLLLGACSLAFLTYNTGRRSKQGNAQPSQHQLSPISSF

Usually IC50 stands for the concentration needed to halve the response being measured. Low readings indicate greater potency in that assay, high ones weaker potency in that assay. As for `OC[C@H]1NCC[C@@H](O)[C@H]1O`, the IC50 entry (at Beta-galactosidase [1]; against Beta-galactosidase [2]; in [3]; against Trehalase [4]; on Beta-galactosidase [5]; against Beta-galactosidase [6]) was “No inhibition” in each case. For the same molecule, the IC50 result (against Beta-galactosidase [7]; in assay [8]) was “No inhibition” in each case.

`OC[C@H]1N[C@H](CO)[C@@H](O)[C@@H]1O`: the IC50 entry (in assay [3]; on Beta-galactosidase [9]; at Beta-galactosidase [6]; at Beta-galactosidase [7]) was “No inhibition” throughout.

The Ki is the equilibrium dissociation constant of an inhibitor or competing ligand from its target. Higher therefore signals lower affinity. In the case of `OC[C@H]1NCC[C@H](O)[C@@H]1O`, the IC50 entry (against Trehalase [10]; against Beta-galactosidase [9]; against Beta-galactosidase [6]; at Beta-galactosidase [7]; in assay [8]; in assay [12]) was “No inhibition” each time. Moreover, the IC50 result at Alpha-glucosidase [13] is given as “No inhibition”. This molecule gave a Ki in assay [11] of 1.9 µM.

For `OC[C@H]1NC[C@H](O)[C@@H](O)[C@@H]1O` (stereo in doubt; 1) [DUVOGLUSTAT], the IC50 result at Beta-galactosidase [14] was “No inhibition”; against Beta-galactosidase [15], “No inhibition”; at Beta-galactosidase [5] it was “No inhibition”; at Beta-galactosidase [16] it was “No inhibition”; against Trehalase [17], 42 µM.

As to `OC[C@H]1NC[C@H](O)[C@@H](O)[C@@H]1O` (stereo in doubt; 2) [DUVOGLUSTAT], the half-inhibitory concentration (IC50) result (at Beta-galactosidase [18]; in assay [12]; on Beta-galactosidase [19]) was “No inhibition” in each case.

For `OC[C@H]1NC[C@H](O)[C@@H](O)[C@@H]1O` (stereo in doubt; 4) [DUVOGLUSTAT], the IC50 result on Beta-galactosidase [2] is on record as “No inhibition”.

Regarding `OC[C@H]1NC[C@H](O)[C@@H](O)[C@@H]1O` [DUVOGLUSTAT], the IC50 result (in assay [3]; against Trehalase [4]; on Beta-galactosidase [9]; at Beta-galactosidase [6]; on Beta-galactosidase [7]; in assay [8]) was “No inhibition” in each case. The concentration for half-maximal inhibition (IC50) result against Alpha-glucosidase [13] is “No inhibition”.

Take `OC[C@H]1NCC[C@@H](O)[C@@H]1O` [FAGOMINE]: the IC50 in [20] was 840 µM; against Trehalase [4], “No inhibition”; against Beta-galactosidase [9], “No inhibition”; on Beta-galactosidase [6], “No inhibition”; at Beta-galactosidase [7] it was “No inhibition”; in assay [8], “No inhibition”. On Alpha-glucosidase [21], this molecule returned an IC50 of 520 µM.
